Reference: ChEMBL document CHEMBL5230180, “A cationic amphiphilic peptide chaperone rescues Aβ42 aggregation and cytotoxicity” (RSC Med Chem, 2023)
Blank lines part the entries; values can stand above or below the compound they belong to. Activity calls are given as the source filed them. The rule behind the calls is not given here.

What was measured:
[1] = molecular target: Amyloid-beta precursor protein (Homo sapiens) (UniProt P05067); assay: Disruption of aggregated Amyloid beta 42 fibrils (unknown origin) assessed as reduction in fluorescence intensity at compound:Abeta42 concentration ratio of 1:1 treated with compound after 16 hrs of incubation of Abeta42 in solution by ThT fluorescence assay
Method in brief: (§1)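 Aβ42 (25 μM) preincubated with 20 μM ThT at 37 °C; peptide added at 1:1 after 16 or 24 h, incubation continued and ThT fluorescence followed over time; buffer 10 mM sodium phosphate, 150 mM NaCl, 1 mM EDTA, pH 7.4.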

[2] = molecular target: Amyloid-beta precursor protein (Homo sapiens) (UniProt P05067); assay: Inhibition of amyloid beta 42 (unknown origin) aggregation assessed as fluorescence intensity at compound:Abeta42 concentration ratio of 0.5:1 measured for 48 hrs by ThT fluorescence assay; parameters: scale not given: the % may be the effect or the level left
Method in brief: (§2)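 Soluble (pre-aggregation) Aβ42 at 25 μM with 20 μM ThT, incubated with peptide at 0.1–10 equivalents (2.5–250 μM) in 10 mM sodium phosphate, 150 mM NaCl, 1 mM EDTA, pH 7.4; time-dependent ThT fluorescence monitored, normalized to Aβ42 alone.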

[3] = molecular target: Amyloid-beta precursor protein (Homo sapiens) (UniProt P05067); assay: Inhibition of amyloid beta 42 (unknown origin) aggregation assessed as decrease in absorbance at 450 nm at Abeta42:compound concentration ratio of 1:0.5 to 1:10 incubated for up to 24 hrs by ELISA
Method in brief: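 Aβ42 in PBS preincubated 24 h with peptide (0.5–10 equivalents), then captured on oligomer-specific monoclonal antibody-coated wells; detection via biotinylated antibody, streptavidin-HRP and TMB, absorbance 450 nm; peptide-alone wells included.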

[4] = Hemolytic activity against red blood cells (unknown origin) upto 250 uM; type: toxicity, cell-based; conditions: erythrocyte
Method in brief: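 Red blood cells treated with a range of peptide concentrations up to 250 μM; haemolysis assessed.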

[5] = molecular target: Amyloid-beta precursor protein (Homo sapiens) (UniProt P05067); assay: Inhibition of amyloid beta 42 (unknown origin) aggregation assessed as aggregated particle size at equimolar concentration with Abeta42 incubated for 24 hrs by Dynamic light scattering based analysis (reference value: 800 nm)
Method in brief: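 Dynamic light scattering of 10 μM Aβ42 with or without peptide after 24 h at 37 °C; frequency distribution of particle diameter.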

[6] = molecular target: Amyloid-beta precursor protein (Homo sapiens) (UniProt P05067); assay: Inhibition of amyloid beta 42 (unknown origin) aggregation assessed as reduction in fluorescence intensity at Abeta42:compound concentration ratio of 1:5 measured for 48 hrs by ThT fluorescence assay; method in brief: as §2
[7] = molecular target: Amyloid-beta precursor protein (Homo sapiens) (UniProt P05067); assay: Disruption of aggregated Amyloid beta 42 fibrils (unknown origin) assessed as reduction in fluorescence intensity at compound:Abeta42 concentration ratio of 1:1 treated with compound after 24 hrs of incubation of Abeta42 in solution by ThT fluorescence assay; method in brief: as §1
[8] = molecular target: Amyloid-beta precursor protein (Homo sapiens) (UniProt P05067); assay: Inhibition of amyloid beta 42 (unknown origin) aggregation assessed as transformation of random coil structure to helical secondary structure with CD minima at 205 nm and 221 nm at Abeta42:compound concentration ratio of 1:1 incubated for 24 hrs by circular dichroism analysis
Method in brief: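 CD spectra of 50 μM soluble Aβ42 in PBS at 0 h and after 24 h at room temperature, alone or with equimolar (50 μM) peptide; peptide alone also recorded.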

[9] = molecular target: Amyloid-beta precursor protein (Homo sapiens) (UniProt P05067); assay: Inhibition of amyloid beta 42 (unknown origin) aggregation assessed as fluorescence intensity at 0.3 equivalents measured for 48 hrs by ThT fluorescence assay; parameters: scale not given: the % may be the effect or the level left; conditions: dose 0.3 equiv; method in brief: as §2
[10] = molecular target: Amyloid-beta precursor protein (Homo sapiens) (UniProt P05067); assay: Inhibition of amyloid beta 42 (unknown origin) aggregation assessed as half time for Abeta42 aggregation at Abeta42:compound concentration ratio of 1:0.5 by ThT fluorescence assay (reference value: 9.34 +/-0.25 hrs)
[11] = molecular target: Amyloid-beta precursor protein (Homo sapiens) (UniProt P05067); assay: Inhibition of amyloid beta 42 (unknown origin) aggregation assessed as reduction in Abeta42 fibrillar network at compound:Abeta42 concentration ratio of 1:1 incubated for 48 hrs by HR-TEM analysis
Method in brief: (§3)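 10 μM soluble Aβ42 incubated at 37 °C for about 48 h alone or with peptide (1:1; 10 μM); fibril morphology imaged by HR-TEM and AFM.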

SH-SY5Y [12] = assay: Protection against Abeta42-induced cytotoxicity in human SH-SY5Y cells assessed as increase in cell viability at Abeta42:compound concentration ratio of 1:1 incubated for 24 hrs by MTT assay; type: functional, cell-based
Method in brief: (§4)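 SH-SY5Y cells given 10 μM soluble Aβ42 with peptide (1, 2, 3, 5, 10, 30 μM; 1:1 for comparison) at 37 °C up to 24 h; MTT formazan read-out relative to cells without peptide or Aβ42; IC50 from dose–response.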

[13] = molecular target: Amyloid-beta precursor protein (Homo sapiens) (UniProt P05067); assay: Inhibition of amyloid beta 42 (unknown origin) aggregation assessed as fluorescence intensity at 0.1 equivalents measured for 48 hrs by ThT fluorescence assay; parameters: scale not given: the % may be the effect or the level left; conditions: dose 0.1 equiv; method in brief: as §2
[14] = molecular target: Amyloid-beta precursor protein (Homo sapiens) (UniProt P05067); assay: Inhibition of amyloid beta 42 (unknown origin) aggregation assessed as reduction in Abeta42 fibrillar network at 10 uM incubated for 48 hrs by AFM analysis; method in brief: as §3
[15] = molecular target: Amyloid-beta precursor protein (Homo sapiens) (UniProt P05067); assay: Inhibition of amyloid beta 42 (unknown origin) aggregation assessed as lag time for Abeta42 aggregation at Abeta42:compound concentration ratio of 1:0.5 by ThT fluorescence assay (reference value: 6.35 +/-0.32 hrs)
[16] = molecular target: Amyloid-beta precursor protein (Homo sapiens) (UniProt P05067); assay: Inhibition of amyloid beta 42 (unknown origin) aggregation assessed as reduction in fluorescence intensity at equimolar concentration with Abeta42 incubated for 48 hrs by ThT laser scanning confocal microscopy
SH-SY5Y [17] = assay: Cytotoxicity against human SH-SY5Y cells assessed as reduction in cell viability upto 30 uM incubated for 24 hrs by MTT assay; type: toxicity, cell-based
Method in brief: (§5)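 SH-SY5Y neuronal cells exposed to peptide alone (1–30 μM) at 37 °C up to 24 h; viability by MTT conversion to formazan, compared with untreated control cells.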

[18] = molecular target: Amyloid-beta precursor protein (Homo sapiens) (UniProt P05067); assay: Inhibition of amyloid beta 42 (unknown origin) aggregation assessed as reduction in fluorescence intensity at Abeta42:compound concentration ratio of 1:10 measured for 48 hrs by ThT fluorescence assay; method in brief: as §2
SH-SY5Y [19] = assay: Protection against Abeta42-induced cytotoxicity in human SH-SY5Y cells assessed as increase in cell viability incubated for 24 hrs in presence of 10 uM Abeta42 by MTT assay; type: functional, cell-based; method in brief: as §4
[20] = molecular target: Amyloid-beta precursor protein (Homo sapiens) (UniProt P05067); assay: Inhibition of amyloid beta 42 (unknown origin) aggregation assessed as reduction in fluorescence intensity at Abeta42:compound concentration ratio of 1:3 measured for 48 hrs by ThT fluorescence assay; method in brief: as §2
[21] = molecular target: Amyloid-beta precursor protein (Homo sapiens) (UniProt P05067); assay: Inhibition of 15N-labeled amyloid beta 42 (unknown origin) aggregation assessed as Abeta42 conformational reorganization by measuring changes in positions of Abeta42 cross-peaks at Abeta42:compound concentration ratio of 1:1 by 1H-15N HSQC NMR spectral analysis
[22] = molecular target: Amyloid-beta precursor protein (Homo sapiens) (UniProt P05067); assay: Inhibition of amyloid beta 42 (unknown origin) aggregation assessed as fluorescence intensity at compound:Abeta42 concentration ratio of 1:1 measured for 48 hrs by ThT fluorescence assay; parameters: scale not given: the % may be the effect or the level left; method in brief: as §2
[23] = molecular target: Amyloid-beta precursor protein (Homo sapiens) (UniProt P05067); assay: Inhibition of amyloid beta 42 (unknown origin) aggregation assessed as lag time for Abeta42 aggregation at Abeta42:compound concentration ratio of 1:1 by ThT fluorescence assay (reference value: 6.35 +/-0.32 hrs)
[24] = molecular target: Amyloid-beta precursor protein (Homo sapiens) (UniProt P05067); assay: Inhibition of amyloid beta 42 (unknown origin) aggregation assessed as reduction in fluorescence intensity measured for 48 hrs by ThT fluorescence assay; method in brief: as §2
[25] = molecular target: Amyloid-beta precursor protein (Homo sapiens) (UniProt P05067); assay: Inhibition of amyloid beta 42 (unknown origin) aggregation assessed as half time for Abeta42 aggregation at Abeta42:compound concentration ratio of 1:1 by ThT fluorescence assay (reference value: 9.34 +/-0.25 hrs)
SH-SY5Y [26] = assay: Cytotoxicity against human SH-SY5Y cells assessed as reduction in cell viability at 30 uM incubated for 24 hrs by MTT assay; type: toxicity, cell-based; method in brief: as §5

Sequence of Amyloid-beta precursor protein (Homo sapiens) (P05067 whole entry): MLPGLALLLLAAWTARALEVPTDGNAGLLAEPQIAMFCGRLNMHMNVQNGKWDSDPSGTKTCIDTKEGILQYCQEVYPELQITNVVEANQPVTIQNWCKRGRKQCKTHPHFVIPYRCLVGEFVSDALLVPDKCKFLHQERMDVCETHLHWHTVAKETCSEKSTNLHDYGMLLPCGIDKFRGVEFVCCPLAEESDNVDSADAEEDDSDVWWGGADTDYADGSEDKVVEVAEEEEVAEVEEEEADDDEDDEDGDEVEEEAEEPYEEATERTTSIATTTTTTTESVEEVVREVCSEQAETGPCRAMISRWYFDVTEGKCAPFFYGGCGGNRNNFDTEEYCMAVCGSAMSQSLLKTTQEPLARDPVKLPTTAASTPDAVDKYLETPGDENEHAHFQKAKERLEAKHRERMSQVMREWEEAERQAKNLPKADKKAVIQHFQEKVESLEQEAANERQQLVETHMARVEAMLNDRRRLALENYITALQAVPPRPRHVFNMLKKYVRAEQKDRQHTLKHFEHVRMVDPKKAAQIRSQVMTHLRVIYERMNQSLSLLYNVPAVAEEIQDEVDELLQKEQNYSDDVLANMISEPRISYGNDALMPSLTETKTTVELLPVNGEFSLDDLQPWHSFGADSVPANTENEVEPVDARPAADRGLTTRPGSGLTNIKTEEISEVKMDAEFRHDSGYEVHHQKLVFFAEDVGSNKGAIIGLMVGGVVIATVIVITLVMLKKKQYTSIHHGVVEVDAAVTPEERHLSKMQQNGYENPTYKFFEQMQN

Activity [1]: Active | Activity [2]: 20% | inhibition [3]: Active | Activity [5]: 100 nm | inhibition [6]: Active | Activity [7]: Active | inhibition [8]: Active | Activity [9]: 30% | T1/2 [10]: 6.09 h | inhibition [11]: Active | Activity [13]: 40% | inhibition [14]: Active | TIME [15]: 1.8 h | inhibition [16]: Active | inhibition [18]: Active | inhibition [20]: Active | Activity [21]: Active | Activity [22]: < 3%
Compound: CC(=O)N[C@@H](CCCCN)C(=O)N[C@@H](CC(C)C)C(=O)N[C@@H](C)C(=O)N[C@@H](CCCCN)C(=O)N[C@@H](CC(C)C)C(=O)N[C@@H](C)C(=O)N[C@@H](CCCCN)C(=O)N[C@@H](CCCCN)C(=O)N[C@@H](CC(C)C)C(=O)N[C@@H](C)C(=O)N[C@@H](CCCCN)C(=O)N[C@@H](CC(C)C)C(=O)N[C@@H](C)C(=O)N[C@@H](CCCCN)C(=O)N[C@@H](CC(C)C)C(N)=O
Activity [4]: Non-Toxic | Activity (SH-SY5Y [12]): Active | Activity (SH-SY5Y [17]): Non-Toxic | IC50 (SH-SY5Y [19]): 8.73 µM

TIME [23]: 2.14 h | inhibition [24]: Dose-Dependent Effect | T1/2 [25]: 8.22 h
Compound: Ac-KLAKLAKL-NH2
Activity (SH-SY5Y [12]): Active | Activity (SH-SY5Y [26]): Non-Toxic

inhibition [24]: inactive
Compound: Ac-ALAALALALAALAAL-NH2

TIME [23]: 0.75 h | inhibition [24]: Dose-Dependent Effect | T1/2 [25]: 9.59 h
Compound: Ac-KLAKLAKKLAKL-NH2
Activity (SH-SY5Y [12]): Active | Activity (SH-SY5Y [26]): Non-Toxic
